Experimental findings from ChEMBL document CHEMBL1144006, “Phenylalanine-containing hydroxamic acids as selective inhibitors of class IIb histone deacetylases (HDACs)” (Bioorg Med Chem, 2008) are described below.

SMILES strings stand for the structures.

For assay [1], the target named is T1, Protein deacetylase HDAC6 (Homo sapiens, UniProt Q9UBN7).
T1 sequence (Q9UBN7 whole entry): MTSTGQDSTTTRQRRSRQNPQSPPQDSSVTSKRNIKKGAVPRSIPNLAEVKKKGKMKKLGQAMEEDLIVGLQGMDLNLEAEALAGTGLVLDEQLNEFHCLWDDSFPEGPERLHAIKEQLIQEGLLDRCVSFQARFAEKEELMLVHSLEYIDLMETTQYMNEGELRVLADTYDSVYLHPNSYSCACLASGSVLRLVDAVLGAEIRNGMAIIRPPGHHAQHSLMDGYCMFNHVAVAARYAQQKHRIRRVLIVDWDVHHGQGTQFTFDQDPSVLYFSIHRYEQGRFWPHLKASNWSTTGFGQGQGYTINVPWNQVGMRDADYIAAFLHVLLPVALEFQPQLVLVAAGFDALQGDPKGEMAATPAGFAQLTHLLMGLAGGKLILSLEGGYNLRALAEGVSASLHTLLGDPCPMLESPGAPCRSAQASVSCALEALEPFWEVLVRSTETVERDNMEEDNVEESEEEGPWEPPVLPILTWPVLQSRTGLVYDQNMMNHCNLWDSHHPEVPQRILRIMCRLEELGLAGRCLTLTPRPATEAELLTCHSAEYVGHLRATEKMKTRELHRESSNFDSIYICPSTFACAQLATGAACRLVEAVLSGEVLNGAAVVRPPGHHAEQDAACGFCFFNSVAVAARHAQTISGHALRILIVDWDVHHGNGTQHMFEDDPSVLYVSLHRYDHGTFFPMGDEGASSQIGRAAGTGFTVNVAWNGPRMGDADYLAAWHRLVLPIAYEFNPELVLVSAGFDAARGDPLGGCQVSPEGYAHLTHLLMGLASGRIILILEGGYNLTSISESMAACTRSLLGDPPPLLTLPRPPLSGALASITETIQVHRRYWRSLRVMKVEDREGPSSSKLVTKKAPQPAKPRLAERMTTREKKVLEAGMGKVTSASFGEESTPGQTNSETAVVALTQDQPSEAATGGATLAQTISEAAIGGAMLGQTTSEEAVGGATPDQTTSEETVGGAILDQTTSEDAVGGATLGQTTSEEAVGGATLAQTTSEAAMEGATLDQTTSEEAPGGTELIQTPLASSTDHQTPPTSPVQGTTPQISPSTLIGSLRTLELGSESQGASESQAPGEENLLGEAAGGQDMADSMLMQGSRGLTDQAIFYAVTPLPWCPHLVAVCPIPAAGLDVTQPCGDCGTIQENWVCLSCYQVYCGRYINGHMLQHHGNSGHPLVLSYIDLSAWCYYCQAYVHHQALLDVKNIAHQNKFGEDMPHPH
The assay can be described thus: Inhibition of FLAG-tagged HDAC6 expressed in human 293T cells. It is filed as cell-based.

Assay [2] has as its target Histone deacetylase 1 (Rattus norvegicus, UniProt Q4QQW4). As to the kind of experiment: Inhibition of HDAC1 in rat liver extract by trypsin assay. The procedure, abridged:
(§1)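 Same rat liver extract and the subtype-selective substrates (Z-(propionyl)Lys-AMC for HDAC1, Boc(Ac)Lys-(F3-AMC) for HDAC6), incubated with inhibitor at 37 C. After incubation the reaction was developed with trypsin instead of NDA. IC50 was taken from a dilution series against 0% and 100% (TSA) inhibition standards.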

Assay [3] in a line: Inhibition of HDAC6 in rat liver extract by trypsin assay. The procedure, abridged:
as §1

The species named for assay [4] is Homo sapiens. As to the kind of experiment: Selectivity for human FLAG-tagged HDAC6 over human FLAG-tagged HDAC1. The method in brief: (§2)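 FLAG-HDAC1 or FLAG-HDAC6 was immunoprecipitated with M2 agarose from lysates of overexpressing 293T cells, washed in enzyme buffer and diluted 1:10. Bead suspension, inhibitor and unselective fluorogenic substrate ZMAL were incubated at 37 C for 180 min. The reaction was stopped with TSA/borate pH 9.5/NDA and read at ex 330/em 390 nm. IC50 came from a dilution series against 0% and 100% (TSA) inhibition standards. Selectivity is the ratio of HDAC1 to HDAC6 IC50.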

The subject of assay [5] is MCF7. As to the kind of experiment: Cytotoxicity against human MCF7 cells after 48 hrs by One aqueous proliferation assay. The class given is functional, cell-based. Particulars: MCF7, 48 h. The method in brief:
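Cells seeded at 5000 per well, with compound or DMSO vehicle added 24 h after seeding. Incubated 48 h at 37 C, three replicates per concentration. Growth was read by MTS absorbance at 490 nm. GI50 is the concentration reducing cell number by 50% versus control.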

Assay [6] is filed under the species Rattus norvegicus. The assay can be described thus: Selectivity for rat liver HDAC6 over rat liver HDAC1.
Assay [7] deals with Histone deacetylase 1 (Homo sapiens, UniProt Q13547). As to the kind of experiment: Inhibition of FLAG-tagged HDAC1 expressed in human 293T cells. It is filed as cell-based. The method in brief: as §2
Sequence of Histone deacetylase 1 (Homo sapiens, UniProt Q13547) (Q13547 whole entry): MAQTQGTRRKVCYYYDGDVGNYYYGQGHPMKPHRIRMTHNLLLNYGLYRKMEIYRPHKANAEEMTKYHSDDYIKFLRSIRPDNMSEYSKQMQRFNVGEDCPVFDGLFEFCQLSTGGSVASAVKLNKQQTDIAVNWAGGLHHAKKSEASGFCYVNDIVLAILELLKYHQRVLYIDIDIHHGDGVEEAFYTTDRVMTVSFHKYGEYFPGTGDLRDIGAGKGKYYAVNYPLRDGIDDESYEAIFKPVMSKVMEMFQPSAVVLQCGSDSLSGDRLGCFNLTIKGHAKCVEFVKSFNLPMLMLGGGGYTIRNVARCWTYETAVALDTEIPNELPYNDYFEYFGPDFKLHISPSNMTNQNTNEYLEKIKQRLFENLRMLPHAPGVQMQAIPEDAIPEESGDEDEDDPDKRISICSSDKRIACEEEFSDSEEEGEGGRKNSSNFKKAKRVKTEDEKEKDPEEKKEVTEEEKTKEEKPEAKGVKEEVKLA

Sequence of Histone deacetylase 1 (Rattus norvegicus, UniProt Q4QQW4) (Q4QQW4 whole entry): as the sequence (Q13547 whole entry) above, with R8K, D399E, E424D, L481M counted along it

As usually defined, the IC50 is the concentration needed to halve the response being measured. A high value points to weaker potency in that assay. As for `COC(=O)[C@H](Cc1ccc(-c2ccc3ccccc3c2)cc1)NC(=O)CCCCCCCC(=O)NO`, the 50% inhibitory concentration (IC50) is 2.85 µM in assay [1]; 5.19 µM in assay [2]; 3.76 µM in assay [3]; 4 µM in assay [5]; 10.5 µM in assay [7]. For the same molecule, the Ratio IC50 in assay [4] was found to be 3.7; in assay [6], 1.38.
